Measurements as given in ChEMBL document CHEMBL1134340, “GnRH antagonists: a new generation of long acting analogues incorporating p-ureido-phenylalanines at positions 5 and 6” (J Med Chem, 2001).
In brackets after ≈: the same amount, converted by molar mass. *1 amine or outer side, *2 acyl side, *3 side chain or, on linkers, in order; H or OH if unused. Where a SMILES comes first, the peptide text is derived from it. [ ]: non-standard residue; d: D form. Phe(4-NH(5-NH2triazol-3-yl)) = Nc1nc(Nc2ccc(C[C@H](N)C(=O)O)cc2)n[nH]1; X1 = Nc1nc(Nc2ccc(C[C@@H](N[*:1])C(=O)[*:2])cc2)n[nH]1; dPhe(4-NHCONH2) = NC(=O)Nc1ccc(C[C@@H](N)C(=O)O)cc1; Phe(4-NHCONH2) = NC(=O)Nc1ccc(C[C@H](N)C(=O)O)cc1; dPhe(4-Cl) = N[C@H](Cc1ccc(Cl)cc1)C(=O)O; d2Nal = N[C@H](Cc1ccc2ccccc2c1)C(=O)O; Lys(iPr) = CC(C)NCCCC[C@H](N)C(=O)O; d3Pal = N[C@H](Cc1cccnc1)C(=O)O

Tests used:
[1] = biological target: T1, Gonadotropin-releasing hormone receptor (Homo sapiens, UniProt P30968); test: Antagonism of human GnHR receptor, determined in a reporter gene assay in HEK293 cells; format: functional, cell-based
T1 sequence (P30968 whole entry): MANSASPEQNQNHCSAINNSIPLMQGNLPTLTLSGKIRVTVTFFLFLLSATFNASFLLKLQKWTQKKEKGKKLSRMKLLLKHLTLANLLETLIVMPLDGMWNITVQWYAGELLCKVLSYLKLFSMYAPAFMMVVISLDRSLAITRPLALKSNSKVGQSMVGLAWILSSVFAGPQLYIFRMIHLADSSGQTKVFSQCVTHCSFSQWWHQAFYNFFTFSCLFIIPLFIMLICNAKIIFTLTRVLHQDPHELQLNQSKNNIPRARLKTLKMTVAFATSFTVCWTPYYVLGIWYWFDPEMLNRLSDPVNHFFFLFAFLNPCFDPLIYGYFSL
Outline: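 HEK293 cells stably expressing cloned human GnRH receptor plus luciferase reporter under LH alpha subunit promoter, plated 24 h before assay. Compound in 1% DMSO added 10 min at 37 °C, then GnRH at 3 nM final; 5 h incubation, luciferase luminescence read. Six concentrations in duplicate; blank-subtracted cps as % of GnRH control; mean of two determinations.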

[2] = biological target: T1, Gonadotropin-releasing hormone receptor; test: Competitive antagonism of GnRH-induced response in the reporter gene assay; format: functional; settings: for Kb: read-out: pA2 (converted)
Outline: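 Same HEK293 human GnRH receptor luciferase reporter cells. Seven-point GnRH curve (10 µM to 10 pM final) run in duplicate without or with four to five increasing compound concentrations (10 min preincubation, 37 °C), then 5 h and luminescence. GnRH EC50 at each level by four-parameter logistic fit, giving pA2; mean of two determinations in duplicate.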

Rattus norvegicus [3] = species: Rattus norvegicus; test: Compound was tested for inhibition of Leutenizing hormone release at 96 hours (very long duration) in castrated male rat assay; format: functional; set-up: concentration or dose not given beside the values
Outline: (§1)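 Male Sprague-Dawley rats (180-200 g), castrated under ether 10 days earlier, 5 per group. 50 µg/rat given sc in 100 µL 40 mM phosphate buffer with 0.1% BSA and 0.6% DMSO; acyline run as internal standard. Tail blood taken predose and at 24, 48, 72, 96 (sometimes 120) h; plasma LH by RIA. Duration classed by >80% LH inhibition at each time.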

Rattus norvegicus [4] = species: Rattus norvegicus; test: Effective dose for histamine release was determined; format: functional
Outline: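 ED50 for histamine release calculated from % release values across concentrations in rat peritoneal mast cell assay (2 min, 37 °C, o-phthalaldehyde fluorometric read-out, corrected for vehicle release).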

Rattus norvegicus [5] = species: Rattus norvegicus; test: Compound was tested for histamine release at a concentration of 100 ug/mL; format: functional
Outline: (§2)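 Sprague-Dawley rat peritoneal mast cells, Percoll-purified, in heparinized balanced salt solution with albumin, pH 7.2. Cells exposed to compound or vehicle for 2 min at 37 °C. Supernatant histamine measured spectrofluorometrically after o-phthalaldehyde derivatization; pellets lysed for retained histamine. Reported as % of total histamine released, corrected for spontaneous release in vehicle.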

Rattus norvegicus [6] = species: Rattus norvegicus; test: Compound was tested for histamine release at a concentration of 300 ug/mL; format: functional; outline: as §2
Rattus norvegicus [7] = species: Rattus norvegicus; test: Compound was tested for inhibition of Leutenizing hormone release at 24 hours (short duration) in castrated male rat assay; format: functional; set-up: concentration or dose not given beside the values; outline: as §1
Rattus norvegicus [8] = species: Rattus norvegicus; test: Compound was tested for histamine release at a concentration of 30 ug/mL; format: functional; outline: as §2
Rattus norvegicus [9] = species: Rattus norvegicus; test: Compound was tested for inhibition of Leutenizing hormone release at 72 hours (long duration) in castrated male rat assay; format: functional; set-up: concentration or dose not given beside the values; outline: as §1
Rattus norvegicus [10] = species: Rattus norvegicus; test: Compound was tested for histamine release at a concentration of 10 ug/mL; format: functional; outline: as §2

| SMILES | Inhibition (Rattus norvegicus [3]) [%] | HR (Rattus norvegicus [5]) [%] | HR (Rattus norvegicus [6]) [%] | IC50 [1] [nM] | Kb [2] [nM] | Inhibition (Rattus norvegicus [7]) [%] | HR (Rattus norvegicus [8]) [%] | other results |
| --- | --- | --- | --- | --- | --- | --- | --- | --- |
| CC(=O)N[C@H](Cc1ccc2ccccc2c1)C(=O)N[C@H](Cc1ccc(Cl)cc1)C(=O)N[C@H](Cc1cccnc1)C(=O)N[C@@H](CO)C(=O)N[C@@H](Cc1ccc(NC(=O)[C@H]2CC(=O)NC(=O)N2)cc1)C(=O)N[C@H](Cc1ccc(NC(N)=O)cc1)C(=O)N[C@@H](CC(C)C)C(=O)N[C@@H](CCCCNC(C)C)C(=O)N1CCC[C@H]1C(=O)N[C@H](C)C(N)=O | >80 | 54 | 68 |  |  |  |  | IC50 ([1]; hek293): 3 nM; pA2 [2]: 8.8; ED50 (Rattus norvegicus [4]): 170 mg/L (≈ 104 µM) |
| CC(=O)N[C@H](Cc1ccc2ccccc2c1)C(=O)N[C@H](Cc1ccc(Cl)cc1)C(=O)N[C@H](Cc1cccnc1)C(=O)N[C@@H](CO)C(=O)N[C@@H](Cc1ccc(NC(=O)[C@@H]2CC(=O)NC(=O)N2)cc1)C(=O)N[C@H](Cc1cccnc1)C(=O)N[C@@H](CC(C)C)C(=O)N[C@@H](CCCCNC(C)C)C(=O)N1CCC[C@H]1C(=O)N[C@H](C)C(N)=O | >80 | 68 | 62 |  |  |  |  |  |
| CC(=O)Nc1ccc(C[C@@H](NC(=O)[C@H](Cc2ccc(NC(=O)[C@@H]3CC(=O)NC(=O)N3)cc2)N(C)C(=O)[C@H](CO)NC(=O)[C@@H](Cc2cccnc2)NC(=O)[C@@H](Cc2ccc(Cl)cc2)NC(=O)[C@@H](Cc2ccc3ccccc3c2)NC(C)=O)C(=O)N[C@@H](CC(C)C)C(=O)N[C@@H](CCCCNC(C)C)C(=O)N2CCC[C@H]2C(=O)N[C@H](C)C(N)=O)cc1 |  | 124 |  | 8.1 | 0.794 | >80 | 50 |  |
| CC(=O)N[C@H](Cc1ccc2ccccc2c1)C(=O)N[C@H](Cc1ccc(Cl)cc1)C(=O)N[C@H](Cc1cccnc1)C(=O)N[C@@H](CO)C(=O)N[C@@H](Cc1ccc(NC(N)=O)cc1)C(=O)N[C@H](Cc1ccc(NC(N)=O)cc1)C(=O)N[C@@H](CC(C)C)C(=O)N[C@@H](CCCCNC(C)C)C(=O)N1CCC[C@H]1C(=O)N[C@H](C)C(N)=O (Ac-[d2Nal][dPhe(4-Cl)][d3Pal]S[Phe(4-NHCONH2)][dPhe(4-NHCONH2)]L[Lys(iPr)]P[dA]-NH2) |  | 153 |  | 2.8 | 1.58 |  | 75 | Inhibition (Rattus norvegicus [9]): >80%; HR (Rattus norvegicus [10]): <10% |
| COc1ccc(NC(=O)NC[C@H](NC(=O)[C@H](CO)NC(=O)[C@@H](Cc2cccnc2)NC(=O)[C@@H](Cc2ccc(Cl)cc2)NC(=O)[C@@H](Cc2ccc3ccccc3c2)NC(C)=O)C(=O)N[C@H](Cc2ccc(NC(C)=O)cc2)C(=O)N[C@@H](CC(C)C)C(=O)N[C@@H](CCCCNC(C)C)C(=O)N2CCC[C@H]2C(=O)N[C@H](C)C(N)=O)cc1 |  |  |  |  |  | >80 |  |  |
| CC(=O)Nc1ccc(C[C@@H](NC(=O)[C@H](CCNC(N)=O)NC(=O)[C@H](CO)NC(=O)[C@@H](Cc2cccnc2)NC(=O)[C@@H](Cc2ccc(Cl)cc2)NC(=O)[C@@H](Cc2ccc3ccccc3c2)NC(C)=O)C(=O)N[C@@H](CC(C)C)C(=O)N[C@@H](CCCCNC(C)C)C(=O)N2CCC[C@H]2C(=O)N[C@H](C)C(N)=O)cc1 |  |  |  |  |  | >80 |  |  |
| CC(=O)Nc1ccc(C[C@H](NC(=O)[C@H](CO)NC(=O)[C@@H](Cc2cccnc2)NC(=O)[C@@H](Cc2ccc(Cl)cc2)NC(=O)[C@@H](Cc2ccc3ccccc3c2)NC(C)=O)C(=O)N[C@H](Cc2ccc(NC(C)=O)cc2)C(=O)N[C@@H](CC(C)C)C(=O)N[C@@H](CCCCNC(C)C)C(=O)N2CCC[C@H]2C(=O)N[C@H](C)C(N)=O)cc1 [ACYLINE] |  | 56 | 87 | 6.8 | 2.51 |  | 43 | Inhibition (Rattus norvegicus [9]): >80%; ED50 (Rattus norvegicus [4]): 66 mg/L (≈ 43 µM) |
| CNC(=O)NCc1ccc(C[C@@H](NC(=O)[C@H](Cc2ccc(NC(=O)[C@@H]3CC(=O)NC(=O)N3)cc2)NC(=O)[C@H](CO)NC(=O)[C@@H](Cc2cccnc2)NC(=O)[C@@H](Cc2ccc(Cl)cc2)NC(=O)[C@@H](Cc2ccc3ccccc3c2)NC(C)=O)C(=O)N[C@@H](CC(C)C)C(=O)N[C@@H](CCCCNC(C)C)C(=O)N2CCC[C@H]2C(=O)N[C@H](C)C(N)=O)cc1 | >80 | 56 | 67 |  |  |  |  |  |
| CC(=O)N[C@H](Cc1ccc2ccccc2c1)C(=O)N[C@H](Cc1ccc(Cl)cc1)C(=O)N[C@H](Cc1cccnc1)C(=O)N[C@@H](CO)C(=O)N[C@@H](Cc1ccc(Nc2n[nH]c(N)n2)cc1)C(=O)N[C@H](Cc1ccc(Nc2n[nH]c(N)n2)cc1)C(=O)N[C@@H](CC(C)C)C(=O)N[C@@H](CCCCNC(C)C)C(=O)N1CCC[C@H]1C(=O)N[C@H](C)C(N)=O.CC(=O)O [PRAZARELIX ACETATE] (Ac-[d2Nal][dPhe(4-Cl)][d3Pal]S[Phe(4-NH(5-NH2triazol-3-yl))][X1]L[Lys(iPr)]P[dA]-NH2) |  | 93 |  | 6.9 | 1.58 |  | 70 | Inhibition (Rattus norvegicus [9]): >80%; ED50 (Rattus norvegicus [4]): 19 mg/L; HR (Rattus norvegicus [10]): 17% |
| CCNC(=O)NC[C@H](NC(=O)[C@H](CO)NC(=O)[C@@H](Cc1cccnc1)NC(=O)[C@@H](Cc1ccc(Cl)cc1)NC(=O)[C@@H](Cc1ccc2ccccc2c1)NC(C)=O)C(=O)N[C@H](Cc1ccc(NC(C)=O)cc1)C(=O)N[C@@H](CC(C)C)C(=O)N[C@@H](CCCCNC(C)C)C(=O)N1CCC[C@H]1C(=O)N[C@H](C)C(N)=O |  |  |  |  |  | >80 |  |  |
| CC(=O)N[C@H](Cc1ccc2ccccc2c1)C(=O)N[C@H](Cc1ccc(Cl)cc1)C(=O)N[C@H](Cc1cccnc1)C(=O)N[C@@H](CO)C(=O)N[C@@H](Cc1ccc(NC(=O)[C@@H]2CC(=O)NC(=O)N2)cc1)C(=O)N[C@H](Cc1ccc2ccccc2c1)C(=O)N[C@@H](CC(C)C)C(=O)N[C@@H](CCCCNC(C)C)C(=O)N1CCC[C@H]1C(=O)N[C@H](C)C(N)=O |  |  |  |  |  | >80 |  |  |
| CC(=O)Nc1ccc(C[C@@H](NC(=O)[C@H](CNC(N)=O)NC(=O)[C@H](CO)NC(=O)[C@@H](Cc2cccnc2)NC(=O)[C@@H](Cc2ccc(Cl)cc2)NC(=O)[C@@H](Cc2ccc3ccccc3c2)NC(C)=O)C(=O)N[C@@H](CC(C)C)C(=O)N[C@@H](CCCCNC(C)C)C(=O)N2CCC[C@H]2C(=O)N[C@H](C)C(N)=O)cc1 |  |  |  |  |  | >80 |  |  |
| CC(=O)Nc1ccc(C[C@@H](NC(=O)[C@H](Cc2ccc(NC(=O)c3cnc(O)nc3O)cc2)NC(=O)[C@H](CO)NC(=O)[C@@H](Cc2cccnc2)NC(=O)[C@@H](Cc2ccc(Cl)cc2)NC(=O)[C@@H](Cc2ccc3ccccc3c2)NC(C)=O)C(=O)N[C@@H](CC(C)C)C(=O)N[C@@H](CCCCNC(C)C)C(=O)N2CCC[C@H]2C(=O)N[C@H](C)C(N)=O)cc1 |  |  |  | 8.2 |  | >80 |  |  |
| CC(=O)N[C@H](Cc1ccc2ccccc2c1)C(=O)N[C@H](Cc1ccc(Cl)cc1)C(=O)N[C@H](Cc1cccnc1)C(=O)N[C@@H](CO)C(=O)N[C@@H](Cc1ccc(NC(=O)[C@@H]2CC(=O)NC(=O)N2)cc1)C(=O)N[C@H](Cc1ccc(CNC(N)=O)cc1)C(=O)N[C@@H](CC(C)C)C(=O)N[C@@H](CCCCNC(C)C)C(=O)N1CCC[C@H]1C(=O)N[C@H](C)C(N)=O | >80 | 48 | 64 |  |  |  | 21 |  |
| CC(=O)N[C@H](Cc1ccc2ccccc2c1)C(=O)N[C@H](Cc1ccc(Cl)cc1)C(=O)N[C@H](Cc1cccnc1)C(=O)N[C@@H](CO)C(=O)N[C@@H](Cc1ccc(NC(=O)[C@H]2CC(=O)NC(=O)N2)cc1)C(=O)N[C@H](Cc1ccc(NC(=O)[C@H]2CC(=O)NC(=O)N2)cc1)C(=O)N[C@@H](CC(C)C)C(=O)N[C@@H](CCCCNC(C)C)C(=O)N1CCC[C@H]1C(=O)N[C@H](C)C(N)=O | >80 | 69 | 64 |  |  |  |  | IC50 ([1]; hek293): 7.7 nM; pA2 [2]: 9 |
| CCNC(=O)Nc1ccc(C[C@H](NC(=O)[C@H](CO)NC(=O)[C@@H](Cc2cccnc2)NC(=O)[C@@H](Cc2ccc(Cl)cc2)NC(=O)[C@@H](Cc2ccc3ccccc3c2)NC(C)=O)C(=O)N[C@H](Cc2ccc(NC(=O)NCC)cc2)C(=O)N[C@@H](CC(C)C)C(=O)N[C@@H](CCCCNC(C)C)C(=O)N2CCC[C@H]2C(=O)N[C@H](C)C(N)=O)cc1 |  |  |  | 5 | 1.26 | >80 |  |  |
